The source made the active and inactive calls. No cut-off for these calls is given here.
Legend:
Sindbis virus = assay: Antiviral activity against Sindbis virus infected in Vero cells assessed as inhibition of virus-induced cytopathic effect at 100 uM by MTS assay; type: functional, organism-based
In short: (§1)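 Vero cell monolayers were infected with the virus in cell-based CPE assays. EC50 is the concentration giving 50% inhibition of virus-induced cytopathic effect, scored visually or by MTS formazan colorimetric cell-viability read-out. The highest concentration tested was 100 μM for most compounds and lower for a few.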

Human alphaherpesvirus 1 = assay: Antiviral activity against HSV1 virus infected in HEL cells assessed as inhibition of virus-induced cytopathic effect at 100 uM by MTS assay; type: functional, organism-based
Feline coronavirus = assay: Antiviral activity against feline coronavirus infected in CRFK cells assessed as inhibition of virus-induced cytopathic effect at 100 uM by MTS assay; type: functional, organism-based
[1] = system: Mammalian orthoreovirus 1; assay: Antiviral activity against Reovirus1 infected in Vero cells assessed as inhibition of virus-induced cytopathic effect at 100 uM by MTS assay; type: functional, organism-based; in short: as §1
HeLa = assay: Cytotoxicity against human HeLa cells assessed as decrease in cell viability upto 100 uM by MTS assay; type: functional, cell-based
In short: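 Uninfected HeLa host cells were tested up to 100 μM. CC50 is the concentration causing a 50% drop in cell viability by colorimetric formazan-based MTS assay. Alternatively, MCC is the minimal concentration giving microscopically detectable alteration of normal cell morphology.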

Human respirovirus 3 = assay: Antiviral activity against Parainfluenza 3 virus infected in Vero cells assessed as inhibition of virus-induced cytopathic effect at 100 uM by MTS assay; type: functional, organism-based; in short: as §1
Punta Toro virus = assay: Antiviral activity against Punta Toro virus infected in Vero cells assessed as inhibition of virus-induced cytopathic effect at 100 uM by MTS assay; type: functional, organism-based; in short: as §1
Coxsackievirus B4 [2] = assay: Antiviral activity against Coxsackievirus B4 infected in HeLa cells assessed as inhibition of virus-induced cytopathic effect at 100 uM by MTS assay; type: functional, organism-based
In short: (§2)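 HeLa cells were infected with the virus, and compounds were tested up to 100 μM. EC50 is the concentration that halves virus-induced cytopathic effect, read by visual CPE scoring or by MTS formazan colorimetric viability measurement.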

[3] = Cytotoxicity against CRFK cells assessed as decrease in cell viability upto 100 uM by MTS assay; type: cell-based, Felis catus; conditions: cat
Human alphaherpesvirus 2 = assay: Antiviral activity against HSV2 virus infected in HEL cells assessed as inhibition of virus-induced cytopathic effect at 100 uM by MTS assay; type: functional, organism-based
MDCK = assay: Cytotoxicity against MDCK cells assessed as decrease in cell viability upto 100 uM by MTS assay; type: cell-based, Canis lupus familiaris; conditions: dog
Coxsackievirus B4 [4] = assay: Antiviral activity against Coxsackievirus B4 infected in Vero cells assessed as inhibition of virus-induced cytopathic effect at 100 uM by MTS assay; type: functional, organism-based; in short: as §1
HEL = assay: Cytotoxicity against HEL cells assessed as decrease in cell viability upto 100 uM by MTS assay; type: cell-based; conditions: human
[5] = system: Respiratory syncytial virus; assay: Antiviral activity against respiratory syncytial virus infected in HeLa cells assessed as inhibition of virus-induced cytopathic effect at 100 uM by MTS assay; type: functional, organism-based; in short: as §2
Felid alphaherpesvirus 1 = assay: Antiviral activity against feline herpes virus infected in CRFK cells assessed as inhibition of virus-induced cytopathic effect at 100 uM by MTS assay; type: functional, organism-based

| SMILES | Activity (Sindbis virus) | Activity (Human alphaherpesvirus 1) | Activity (Feline coronavirus) | Activity [1] | Activity (HeLa) | Activity (Human respirovirus 3) | Activity (Punta Toro virus) | Activity (Coxsackievirus B4 [2]) | Activity [3] | Activity (Human alphaherpesvirus 2) | Activity (MDCK) | Activity (Coxsackievirus B4 [4]) | Activity (HEL) | Activity [5] | Activity (Felid alphaherpesvirus 1) |
| --- | --- | --- | --- | --- | --- | --- | --- | --- | --- | --- | --- | --- | --- | --- | --- |
| CC(C)(C)C(=O)OCCN(Cn1ccc(=O)[nH]c1=O)S(=O)(=O)c1cccc(N)c1 | inactive | inactive | inactive | inactive | inactive | inactive | inactive | inactive | Not Active | inactive | Not Active | inactive | Not Active | inactive | inactive |
| Cc1cn(CN(CCOC(=O)C(C)(C)C)S(=O)(=O)c2cccc([N+](=O)[O-])c2)c(=O)[nH]c1=O | inactive | inactive | inactive | inactive | inactive | inactive | inactive | inactive | Not Active | inactive | Not Active | inactive | Not Active | inactive | inactive |
| CC(=O)Nc1ccc(S(=O)(=O)N(CCO)Cn2cc(C)c(=O)[nH]c2=O)cc1 | inactive | inactive | inactive | inactive | inactive | inactive | inactive | inactive | Not Active | inactive | Not Active | inactive | Not Active | inactive | inactive |
| CC(=O)Nc1ccc(S(=O)(=O)N(CCOC(=O)C(C)(C)C)Cn2cc(F)c(=O)[nH]c2=O)cc1 | inactive | inactive | inactive | inactive | inactive | inactive | inactive | inactive | Not Active | inactive | Not Active | inactive | Not Active | inactive | inactive |
| Cc1cn(CN(CCO)S(=O)(=O)c2cccc(N)c2)c(=O)[nH]c1=O | inactive | inactive | inactive | inactive | inactive | inactive | inactive | inactive | Not Active | inactive | Not Active | inactive | Not Active | inactive | inactive |
| CC(C)(C)C(=O)OCCN(Cn1ccc(=O)[nH]c1=O)S(=O)(=O)c1ccccc1[N+](=O)[O-] | inactive | inactive | inactive | inactive | inactive | inactive | inactive | inactive | Not Active | inactive | Not Active | inactive | Not Active | inactive | inactive |
| Cc1cn(CN(CCOC(=O)C(C)(C)C)S(=O)(=O)c2ccccc2N)c(=O)[nH]c1=O | inactive | inactive | inactive | inactive | inactive | inactive | inactive | inactive | Not Active | inactive | Not Active | inactive | Not Active | inactive | inactive |
| Cc1cn(CN(CCOC(=O)C(C)(C)C)S(=O)(=O)c2cccc(N)c2)c(=O)[nH]c1=O | inactive | inactive | inactive | inactive | inactive | inactive | inactive | inactive | Not Active | inactive | Not Active | inactive | Not Active | inactive | inactive |
| Cc1cn(CN(CCO)S(=O)(=O)c2ccc(N)cc2)c(=O)[nH]c1=O | inactive | inactive | inactive | inactive | inactive | inactive | inactive | inactive | Not Active | inactive | Not Active | inactive | Not Active | inactive | inactive |
| Cc1cn(CN(CCOC(=O)C(C)(C)C)S(=O)(=O)c2ccc(N)cc2)c(=O)[nH]c1=O | inactive | inactive | inactive | inactive | inactive | inactive | inactive | inactive | Not Active | inactive | Not Active | inactive | Not Active | inactive | inactive |
| CC(C)(C)C(=O)OCCN(Cn1cc(F)c(=O)[nH]c1=O)S(=O)(=O)c1cccc(N)c1 | inactive | inactive | inactive | inactive | inactive | inactive | inactive | inactive | Not Active | inactive | Not Active | inactive | Not Active | inactive | inactive |
| CC(C)(C)C(=O)OCCN(Cn1cc(F)c(=O)[nH]c1=O)S(=O)(=O)c1ccc(N)cc1 | inactive | inactive | inactive | inactive | inactive | inactive | inactive | inactive | Not Active | inactive | Not Active | inactive | Not Active | inactive | inactive |
| CC(C)(C)C(=O)OCCN(Cn1ccc(=O)[nH]c1=O)S(=O)(=O)c1cccc([N+](=O)[O-])c1 | inactive | inactive | inactive | inactive | inactive | inactive | inactive | inactive | Not Active | inactive | Not Active | inactive | Not Active | inactive | inactive |
| CC(C)(C)C(=O)OCCN(Cn1cc(F)c(=O)[nH]c1=O)S(=O)(=O)c1ccccc1N | inactive | inactive | inactive | inactive | inactive | inactive | inactive | inactive | Not Active | inactive | Not Active | inactive | Not Active | inactive | inactive |

Source: ChEMBL document CHEMBL1144203, “Synthesis and antiviral evaluation of acyclic azanucleosides developed from sulfanilamide as a lead structure” (Bioorg Med Chem, 2008)
